According to ChEMBL document CHEMBL4689842, “EUbOPEN Chemogenomics Library wave 1” (2021):

System: HEK-293T
Experiment: Multiplex assay against HEK293T;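 for Population Tubulin-Different-Phenotype (%): share of the cells with healthy nuclei that show this phenotype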
Format: toxicity, cell-based
Settings: human
Summary of the method: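 Live cells were stained at seeding with Hoechst33342, BioTracker Green Microtubule Cytoskeleton Dye, MitoTracker Red and Annexin V Alexa Fluor 680. Following compound addition, they were imaged on a CQ1 microscope at 37°C and 5% CO2 and gated by CellPathfinder machine learning into Hoechst high-intensity objects or normal cells, with normal cells split into healthy, pyknosed or fragmented nuclei and pyknosed cells into mitotic or apoptotic. Tubulin, mitochondrial-mass and membrane-permeability phenotypes are per cents of healthy-nucleus cells.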

[1] = 12 h, 1 µM, compound concentration 1 uM, replicate 1
[2] = 12 h, 1 µM, compound concentration 1 uM, replicate 2
[3] = 12 h, 10 µM, compound concentration 10 uM, replicate 1
[4] = 12 h, 10 µM, compound concentration 10 uM, replicate 2
[5] = 24 h, 1 µM, compound concentration 1 uM, replicate 1
[6] = 24 h, 1 µM, compound concentration 1 uM, replicate 2
[7] = 24 h, 10 µM, compound concentration 10 uM, replicate 1
[8] = 24 h, 10 µM, compound concentration 10 uM, replicate 2
[9] = 48 h, 1 µM, compound concentration 1 uM, replicate 1
[10] = 48 h, 1 µM, compound concentration 1 uM, replicate 2
[11] = 48 h, 10 µM, compound concentration 10 uM, replicate 1
[12] = 48 h, 10 µM, compound concentration 10 uM, replicate 2

Structure (SMILES): CC(C)NC(=O)N1CC[C@H](NC2=Nc3cc(F)ccc3N(CC(F)F)c3ccc(Cl)cc32)C1
- Population Apoptotic (%) [1]: 42%
- Population Fragmented Nuclei (%) [1]: 19%
- Population Healthy Nuclei (%) [1]: 34%
- Population Hoechst High Intensity Objects (%) [1]: 18%
- Population Membrane Permeable-Phenotype (%) [1]: 4%
- Population Mitochondria Different-Phenotype (%) [1]: 78%
- Population Mitotic Cells (%) [1]: 57%
- Population Normal (%) [1]: 81%
- Population Pyknosed Nuclei (%) [1]: 46%
- Population Tubulin-Different-Phenotype (%) [1]: 34%
- Total Cell Count [1]: 170
- Population Apoptotic (%) [2]: 8%
- Population Fragmented Nuclei (%) [2]: 4%
- Population Healthy Nuclei (%) [2]: 47%
- Population Hoechst High Intensity Objects (%) [2]: 3%
- Population Membrane Permeable-Phenotype (%) [2]: 13%
- Population Mitochondria Different-Phenotype (%) [2]: 24%
- Population Mitotic Cells (%) [2]: 91%
- Population Normal (%) [2]: 96%
- Population Pyknosed Nuclei (%) [2]: 47%
- Population Tubulin-Different-Phenotype (%) [2]: 25%
- Total Cell Count [2]: 304
- Population Apoptotic (%) [3]: 53%
- Population Fragmented Nuclei (%) [3]: 24%
- Population Healthy Nuclei (%) [3]: 38%
- Population Hoechst High Intensity Objects (%) [3]: 22%
- Population Membrane Permeable-Phenotype (%) [3]: 4%
- Population Mitochondria Different-Phenotype (%) [3]: 91%
- Population Mitotic Cells (%) [3]: 46%
- Population Normal (%) [3]: 77%
- Population Pyknosed Nuclei (%) [3]: 37%
- Population Tubulin-Different-Phenotype (%) [3]: 79%
- Total Cell Count [3]: 163
- Population Apoptotic (%) [4]: 20%
- Population Fragmented Nuclei (%) [4]: 6%
- Population Healthy Nuclei (%) [4]: 53%
- Population Hoechst High Intensity Objects (%) [4]: 5%
- Population Membrane Permeable-Phenotype (%) [4]: 10%
- Population Mitochondria Different-Phenotype (%) [4]: 48%
- Population Mitotic Cells (%) [4]: 79%
- Population Normal (%) [4]: 94%
- Population Pyknosed Nuclei (%) [4]: 40%
- Population Tubulin-Different-Phenotype (%) [4]: 57%
- Total Cell Count [4]: 170
- Population Apoptotic (%) [5]: 37%
- Population Fragmented Nuclei (%) [5]: 20%
- Population Healthy Nuclei (%) [5]: 39%
- Population Hoechst High Intensity Objects (%) [5]: 20%
- Population Membrane Permeable-Phenotype (%) [5]: 0%
- Population Mitochondria Different-Phenotype (%) [5]: 75%
- Population Mitotic Cells (%) [5]: 62%
- Population Normal (%) [5]: 79%
- Population Pyknosed Nuclei (%) [5]: 39%
- Population Tubulin-Different-Phenotype (%) [5]: 32%
- Total Cell Count [5]: 178
- Population Apoptotic (%) [6]: 15%
- Population Fragmented Nuclei (%) [6]: 4%
- Population Healthy Nuclei (%) [6]: 69%
- Population Hoechst High Intensity Objects (%) [6]: 3%
- Population Membrane Permeable-Phenotype (%) [6]: 8%
- Population Mitochondria Different-Phenotype (%) [6]: 13%
- Population Mitotic Cells (%) [6]: 84%
- Population Normal (%) [6]: 96%
- Population Pyknosed Nuclei (%) [6]: 25%
- Population Tubulin-Different-Phenotype (%) [6]: 25%
- Total Cell Count [6]: 367
- Population Apoptotic (%) [7]: 58%
- Population Fragmented Nuclei (%) [7]: 17%
- Population Healthy Nuclei (%) [7]: 32%
- Population Hoechst High Intensity Objects (%) [7]: 25%
- Population Membrane Permeable-Phenotype (%) [7]: 0%
- Population Mitochondria Different-Phenotype (%) [7]: 94%
- Population Mitotic Cells (%) [7]: 41%
- Population Normal (%) [7]: 74%
- Population Pyknosed Nuclei (%) [7]: 50%
- Population Tubulin-Different-Phenotype (%) [7]: 69%
- Total Cell Count [7]: 161
- Population Apoptotic (%) [8]: 37%
- Population Fragmented Nuclei (%) [8]: 9%
- Population Healthy Nuclei (%) [8]: 58%
- Population Hoechst High Intensity Objects (%) [8]: 2%
- Population Membrane Permeable-Phenotype (%) [8]: 6%
- Population Mitochondria Different-Phenotype (%) [8]: 71%
- Population Mitotic Cells (%) [8]: 62%
- Population Normal (%) [8]: 97%
- Population Pyknosed Nuclei (%) [8]: 32%
- Population Tubulin-Different-Phenotype (%) [8]: 61%
- Total Cell Count [8]: 169
- Population Apoptotic (%) [9]: 48%
- Population Fragmented Nuclei (%) [9]: 22%
- Population Healthy Nuclei (%) [9]: 37%
- Population Hoechst High Intensity Objects (%) [9]: 21%
- Population Membrane Permeable-Phenotype (%) [9]: 0%
- Population Mitochondria Different-Phenotype (%) [9]: 32%
- Population Mitotic Cells (%) [9]: 51%
- Population Normal (%) [9]: 78%
- Population Pyknosed Nuclei (%) [9]: 40%
- Population Tubulin-Different-Phenotype (%) [9]: 28%
- Total Cell Count [9]: 189
- Population Apoptotic (%) [10]: 17%
- Population Fragmented Nuclei (%) [10]: 5%
- Population Healthy Nuclei (%) [10]: 84%
- Population Hoechst High Intensity Objects (%) [10]: 3%
- Population Membrane Permeable-Phenotype (%) [10]: 4%
- Population Mitochondria Different-Phenotype (%) [10]: 4%
- Population Mitotic Cells (%) [10]: 82%
- Population Normal (%) [10]: 96%
- Population Pyknosed Nuclei (%) [10]: 10%
- Population Tubulin-Different-Phenotype (%) [10]: 25%
- Total Cell Count [10]: 580
- Population Apoptotic (%) [11]: 70%
- Population Fragmented Nuclei (%) [11]: 28%
- Population Healthy Nuclei (%) [11]: 39%
- Population Hoechst High Intensity Objects (%) [11]: 19%
- Population Membrane Permeable-Phenotype (%) [11]: 8%
- Population Mitochondria Different-Phenotype (%) [11]: 74%
- Population Mitotic Cells (%) [11]: 29%
- Population Normal (%) [11]: 80%
- Population Pyknosed Nuclei (%) [11]: 32%
- Population Tubulin-Different-Phenotype (%) [11]: 62%
- Total Cell Count [11]: 181
- Population Apoptotic (%) [12]: 48%
- Population Fragmented Nuclei (%) [12]: 8%
- Population Healthy Nuclei (%) [12]: 63%
- Population Hoechst High Intensity Objects (%) [12]: 2%
- Population Membrane Permeable-Phenotype (%) [12]: 5%
- Population Mitochondria Different-Phenotype (%) [12]: 46%
- Population Mitotic Cells (%) [12]: 51%
- Population Normal (%) [12]: 97%
- Population Pyknosed Nuclei (%) [12]: 28%
- Population Tubulin-Different-Phenotype (%) [12]: 61%
- Total Cell Count [12]: 219
